“Also recorded” adds a separate entry of the source. Like-named read-outs stand apart in the source and are kept apart here.
Key:
[1] = cited from earlier work
[2] = tested on: solid tumor cells; details: safingol alone; cited from earlier work
[3] = tested on: patients; details: cited from earlier work
[4] = tested on: mice; details: mouse, in vivo; cited from earlier work
[5] = tested on: advanced solid tumors; assay: Antitumor activity; format: in vivo, human
[6] = Safingol plasma pharmacokinetics in the phase I trial; format: in vivo, human; details: for dose dependence of safingol PK parameters (Cmax, AUC): safingol 60–930 mg/m^2
Summary of the method: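 Safingol was an egg-phospholipid/dextrose/lactic acid emulsion diluted to 1 mg/ml in saline and infused IV over 60–120 min at 60–930 mg/m2. […] Assay was HPLC-MS/MS with non-compartmental analysis.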

[7] = target: sphingosine kinase 1 (SphK); details: cited from earlier work
[8] = target: Protein Kinase C; details: PKC; cited from earlier work
[9] = tested on: sphingosine-1-phophate (S1P) levels; assay: Pharmacodynamics: plasma S1P levels after safingol; format: in vivo, human; details: for effect on S1P in plasma: across dose cohorts
Summary of the method: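 Levels 1 h and 4 h after safingol were normalized to pre-treatment levels, with patients grouped by dose cohort. Values are cohort means with standard error.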

[10] = tested on: patients with advanced solid tumors; details: for AST/ALT G2 (number of patients) / Fatigue G4 (number of patients) / Hyponatremia G2 (number of patients) / Hyponatremia G3 (number of patients) / Hyponatremia G4 (number of patients) / Lymphopenia G2 (number of patients) / Lymphopenia G3 (number of patients) / Lymphopenia G4 (number of patients) / Nausea/vomiting G2 (number of patients) / Nausea/vomiting G3 (number of patients): cycle 1
[11] = cited from earlier work; remark: listed apart in the source
[12] = tested on: xenograft; details: cited from earlier work
[13] = safingol + cisplatin, 6 patients
[14] = safingol + cisplatin, 37 patients evaluable
[15] = cohorts 8–10, safingol 750–930 mg/m^2
[16] = cohort 1 (safingol 60, cisplatin 75 mg/m^2), N=4
[17] = cohort 2 (safingol 120, cisplatin 75 mg/m^2), N=3
[18] = cohort 3 (safingol 240, cisplatin 75 mg/m^2), N=3
[19] = cohort 4 (safingol 240, cisplatin 60 mg/m^2), N=6
[20] = cohort 5 (safingol 360, cisplatin 60 mg/m^2), N=3
[21] = cohort 6 (safingol 480, cisplatin 60 mg/m^2), N=3
[22] = cohort 7 (safingol 600, cisplatin 60 mg/m^2), N=3
[23] = cohort 8 (safingol 750, cisplatin 60 mg/m^2), N=6
[24] = cohort 9 (safingol 930, cisplatin 60 mg/m^2), N=6
[25] = cohort 10 (safingol 840, cisplatin 60 mg/m^2), N=6

For CCCCCCCCCCCCCCC[C@H](O)[C@@H](N)CO [Safingol, (2S,3S)-2-amino-1,3-octadecanediol], the “effect on in vitro antitumor effect of doxorubicin, cisplatin and mitomycin C” value [1] is given as “increases the in vitro antitumor effect”, the cell death mechanism [2] is given as “induces cell death by autophagy” and the safingol-associated toxicity ([3]; phase I study with doxorubicin) is given as “a single episode of grade 1 hemolysis”. For the same compound, the hepatic toxicity ([3]; safingol doses not exceeding 120 mg/m^2 with doxorubicin) was “no hepatic toxicity was observed”, the dose-limiting toxicity ([3]; safingol up to 120 mg/m^2 every three weeks with doxorubicin) was “no dose-limiting toxicity observed” and the “hepatic toxicity in mice” value [4] was “increases in ALT and histological changes consistent with hepatocyte autophagy”. The “duration of stable disease” value ([5]; other patient with adrenal cortical cancer) was 7.2 m, the “average duration of stable disease” value [5, 13] was 3.3 m and the “range of duration of stable disease” value [5, 13] was 1.8 – 7.2 m. The “average duration of stable disease” value ([5]; safingol + cisplatin, 6 patients, listed as S) was 3.3 months, the best response [5, 14] was “stable disease” and the “number of patients with stable disease” value [5, 14] was 6. For the same compound, the “pharmacokinetic interaction of safingol with cisplatin (day 1 vs day 8)” value ([6]; cohorts 1–7, listed as S) was “no significant interaction”, the “duration of safingol concentration over 20 µM” value [6, 15] was under 1 h and the “time safingol levels of at least 5 µM persist after treatment” value [6, 15] was “at least 4 hours”. For the same compound, the AUC ([6]; human, plasma, intravenous, Mean day 1 safingol AUC, safingol 600 – 930 mg/m^2) was 102 to 110 µM·h, the Cmax ([6]; human, plasma, intravenous, Mean day 1 safingol Cmax, safingol 600 – 930 mg/m^2) was 23.9 to 26.8 µM and the “increase in AUC per 100 mg/m^2 increase in safingol dose” value ([6]; on average) was 10 µM·h. The “increase in Cmax per 100 mg/m^2 increase in safingol dose” value ([6]; on average) was 3 µM, the “dose dependence of safingol PK parameters (Cmax, AUC)” value [6] was “increased in a linear and dose-proportional manner; also recorded: increased linearly with dose” and the “dose dependence of safingol PK parameters (Cmax, AUC)” value ([6]; listed as S) was “linear throughout the dose range”. The Ki ([7]; SphK) was 5 µM, the Ki ([7]; competitive inhibitor of SphK) was about 5 µM and the Ki [8] was 33 µM. For the same compound, the “effect on S1P in plasma” value [9] was “dose-dependent decreases; also recorded: significant decreases”, the “effect on S1P in plasma” value ([9]; listed as S) was “dose-dependent reduction” and the “time dependence of S1P levels” value ([9]; safingol 930 mg/m^2, p = 0.001) was “lower 4 hours post-treatment than at 1 hour post-treatment”. The “decrease of S1P levels relative to pre-treatment” value ([9]; safingol doses of over 750 mg/m^2, p < 0.001) was “about half”, the “upper limit of the 95% posterior interval of DLT rate” value ([10]; MTD cohort) was 40% and the “DLT rate for the MTD cohort” value ([10]; cohort 10, 1/6) was 17%. The hemolysis ([10]; current study, careful monitoring) was “no hemolysis was observed in any patient”, the “AST/ALT G2 (number of patients)” value [10, 16] was 0 and the “Fatigue G4 (number of patients)” value [10, 16] was 0. For the same compound, the “Hyponatremia G2 (number of patients)” value [10, 16] was 0, the “Hyponatremia G3 (number of patients)” value [10, 16] was 1 and the “Hyponatremia G4 (number of patients)” value [10, 16] was 0. The “Lymphopenia G2 (number of patients)” value [10, 16] was 0, the “Lymphopenia G3 (number of patients)” value [10, 16] was 1 and the “Lymphopenia G4 (number of patients)” value [10, 16] was 0. The “Nausea/vomiting G2 (number of patients)” value [10, 16] was 0, the “Nausea/vomiting G3 (number of patients)” value [10, 16] was 0 and the “AST/ALT G2 (number of patients)” value [10, 17] was 0. For the same compound, the “Fatigue G4 (number of patients)” value [10, 17] was 0, the “Hyponatremia G2 (number of patients)” value [10, 17] was 0 and the “Hyponatremia G3 (number of patients)” value [10, 17] was 0. The “Hyponatremia G4 (number of patients)” value [10, 17] was 0, the “Lymphopenia G2 (number of patients)” value [10, 17] was 0 and the “Lymphopenia G3 (number of patients)” value [10, 17] was 1. For the same compound, the “Lymphopenia G4 (number of patients)” value [10, 17] was 0, the “Nausea/vomiting G2 (number of patients)” value [10, 17] was 1 and the “Nausea/vomiting G3 (number of patients)” value [10, 17] was 0. For the same compound, the “AST/ALT G2 (number of patients)” value [10, 18] was 0, the “Fatigue G4 (number of patients)” value [10, 18] was 0 and the “Hyponatremia G2 (number of patients)” value [10, 18] was 0. The “Hyponatremia G3 (number of patients)” value [10, 18] was 1, the “Hyponatremia G4 (number of patients)” value [10, 18] was 0 and the “Lymphopenia G2 (number of patients)” value [10, 18] was 0. The “Lymphopenia G3 (number of patients)” value [10, 18] was 0, the “Lymphopenia G4 (number of patients)” value [10, 18] was 0 and the “Nausea/vomiting G2 (number of patients)” value [10, 18] was 3. For the same compound, the “Nausea/vomiting G3 (number of patients)” value [10, 18] was 0, the “AST/ALT G2 (number of patients)” value [10, 19] was 1 and the “Fatigue G4 (number of patients)” value [10, 19] was 0. The “Hyponatremia G2 (number of patients)” value [10, 19] was 0, the “Hyponatremia G3 (number of patients)” value [10, 19] was 0 and the “Hyponatremia G4 (number of patients)” value [10, 19] was 0. For the same compound, the “Lymphopenia G2 (number of patients)” value [10, 19] was 0, the “Lymphopenia G3 (number of patients)” value [10, 19] was 3 and the “Lymphopenia G4 (number of patients)” value [10, 19] was 0. For the same compound, the “Nausea/vomiting G2 (number of patients)” value [10, 19] was 0, the “Nausea/vomiting G3 (number of patients)” value [10, 19] was 0 and the “AST/ALT G2 (number of patients)” value [10, 20] was 1. For the same compound, the “Fatigue G4 (number of patients)” value [10, 20] was 0, the “Hyponatremia G2 (number of patients)” value [10, 20] was 0 and the “Hyponatremia G3 (number of patients)” value [10, 20] was 0. The “Hyponatremia G4 (number of patients)” value [10, 20] was 0, the “Lymphopenia G2 (number of patients)” value [10, 20] was 0 and the “Lymphopenia G3 (number of patients)” value [10, 20] was 1. The “Lymphopenia G4 (number of patients)” value [10, 20] was 0, the “Nausea/vomiting G2 (number of patients)” value [10, 20] was 0 and the “Nausea/vomiting G3 (number of patients)” value [10, 20] was 0. For the same compound, the “AST/ALT G2 (number of patients)” value [10, 21] was 0, the “Fatigue G4 (number of patients)” value [10, 21] was 0 and the “Hyponatremia G2 (number of patients)” value [10, 21] was 0. For the same compound, the “Hyponatremia G3 (number of patients)” value [10, 21] was 0, the “Hyponatremia G4 (number of patients)” value [10, 21] was 0 and the “Lymphopenia G2 (number of patients)” value [10, 21] was 0. For the same compound, the “Lymphopenia G3 (number of patients)” value [10, 21] was 0, the “Lymphopenia G4 (number of patients)” value [10, 21] was 0 and the “Nausea/vomiting G2 (number of patients)” value [10, 21] was 0. The “Nausea/vomiting G3 (number of patients)” value [10, 21] was 0, the “AST/ALT G2 (number of patients)” value [10, 22] was 0 and the “Fatigue G4 (number of patients)” value [10, 22] was 0. The “Hyponatremia G2 (number of patients)” value [10, 22] was 0, the “Hyponatremia G3 (number of patients)” value [10, 22] was 0 and the “Hyponatremia G4 (number of patients)” value [10, 22] was 0. The “Lymphopenia G2 (number of patients)” value [10, 22] was 0, the “Lymphopenia G3 (number of patients)” value [10, 22] was 0 and the “Lymphopenia G4 (number of patients)” value [10, 22] was 0. For the same compound, the “Nausea/vomiting G2 (number of patients)” value [10, 22] was 0, the “Nausea/vomiting G3 (number of patients)” value [10, 22] was 0 and the “AST/ALT G2 (number of patients)” value [10, 23] was 1. The “Fatigue G4 (number of patients)” value [10, 23] was 0, the “Hyponatremia G2 (number of patients)” value [10, 23] was 0 and the “Hyponatremia G3 (number of patients)” value [10, 23] was 0. For the same compound, the “Hyponatremia G4 (number of patients)” value [10, 23] was 0, the “Lymphopenia G2 (number of patients)” value [10, 23] was 0 and the “Lymphopenia G3 (number of patients)” value [10, 23] was 0. The “Lymphopenia G4 (number of patients)” value [10, 23] was 0, the “Nausea/vomiting G2 (number of patients)” value [10, 23] was 0 and the “Nausea/vomiting G3 (number of patients)” value [10, 23] was 0. For the same compound, the “AST/ALT G2 (number of patients)” value [10, 24] was 1, the “Fatigue G4 (number of patients)” value [10, 24] was 0 and the “Hyponatremia G2 (number of patients)” value [10, 24] was 0. For the same compound, the “Hyponatremia G3 (number of patients)” value [10, 24] was 1, the “Hyponatremia G4 (number of patients)” value [10, 24] was 0 and the “Lymphopenia G2 (number of patients)” value [10, 24] was 0. For the same compound, the “Lymphopenia G3 (number of patients)” value [10, 24] was 2, the “Lymphopenia G4 (number of patients)” value [10, 24] was 0 and the “Nausea/vomiting G2 (number of patients)” value [10, 24] was 0. The “Nausea/vomiting G3 (number of patients)” value [10, 24] was 0, the “AST/ALT G2 (number of patients)” value [10, 25] was 0 and the “Fatigue G4 (number of patients)” value [10, 25] was 0. The “Hyponatremia G2 (number of patients)” value [10, 25] was 0, the “Hyponatremia G3 (number of patients)” value [10, 25] was 2 and the “Hyponatremia G4 (number of patients)” value [10, 25] was 0. The “Lymphopenia G2 (number of patients)” value [10, 25] was 0, the “Lymphopenia G3 (number of patients)” value [10, 25] was 0 and the “Lymphopenia G4 (number of patients)” value [10, 25] was 0. The “Nausea/vomiting G2 (number of patients)” value [10, 25] was 1, the “Nausea/vomiting G3 (number of patients)” value [10, 25] was 0 and the maximum administered dose ([10]; exceeded the MTD) was 930 mg/m^2. The “DLT from safingol (principal DLT)” value ([10]; in combination with cisplatin) was “hepatic enzyme elevation”, the “overall tolerability of the drug combination” value ([10]; in vivo) was “well tolerated with no major increase in toxicities over those of cisplatin alone” and the “maximum tolerated dose (MTD)” value ([10]; safingol over 120 min with cisplatin 60 mg/m^2, every 3 weeks) was 840 mg/m^2. The “recommended phase 2 dose” value ([10]; with cisplatin 60 mg/m^2, every 3 weeks) was 840 mg/m^2, the “pharmacokinetic interaction with doxorubicin” value ([11]; phase I study with doxorubicin) was “No significant pharmacokinetic interaction” and the Cmax ([11]; read-out: mean Cmax, safingol 60 mg/m^2, study of safingol and doxorubicin) was 1300 nM. The “effect on antitumor activity of cisplatin in xenografts” value [12] was “can increase the antitumor activity of cisplatin without increasing toxicity”.

Source: paper PMC3078945 (Clinical cancer research : an official journal of the …, 2011)
